Measured values reported in ChEMBL document CHEMBL3286301, “Solving time-dependent CYP3A4 inhibition for a series of indole-phenylacetic acid dual antagonists of the PGD(2) receptors CRTH2 and DP” (Bioorg Med Chem Lett, 2014).

What was measured:
[1] = biological target: T1, Prostaglandin D2 receptor 2 (Homo sapiens, UniProt Q9Y5Y4); assay: Displacement of [3H]-PGD2 from human CRTH2 expressed in HEK293 cells in presence of 50% human plasma by scintillation counting; assay type: cell-based
T1 sequence (Q9Y5Y4 whole entry): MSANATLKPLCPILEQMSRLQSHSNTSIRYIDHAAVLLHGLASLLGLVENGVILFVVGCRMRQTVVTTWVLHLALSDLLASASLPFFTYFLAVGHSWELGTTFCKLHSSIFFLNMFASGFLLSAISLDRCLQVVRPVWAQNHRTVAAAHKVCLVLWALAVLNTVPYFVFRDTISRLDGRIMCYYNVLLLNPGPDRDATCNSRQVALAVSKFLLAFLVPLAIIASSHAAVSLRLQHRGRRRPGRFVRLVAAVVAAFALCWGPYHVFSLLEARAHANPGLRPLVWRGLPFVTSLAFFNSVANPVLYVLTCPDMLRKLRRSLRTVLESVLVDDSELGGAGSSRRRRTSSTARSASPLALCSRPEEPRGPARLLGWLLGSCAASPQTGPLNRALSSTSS
Outline: (§1)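 Radioligand binding: displacement of ³H-PGD2 from receptor expressed on HEK 293 cells. Run either in buffer with 0.5% bovine serum albumin or in 50% human plasma. IC50 values are the average of at least two experiments.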

[2] = biological target: CYP3A4 (Homo sapiens, UniProt P08684); assay: Time dependent inhibition of human liver microsome CYP3A4 activity assessed as percentage remaining activity by measuring 6-beta-OH-testosterone formation at 15 uM for 15 mins using 200 uM testosterone as a substrate by LC/MS/MS analysis; assay type: ADME; settings: liver microsomes, probe testosterone, read-out: Activity
CYP3A4, sequence (P08684 whole entry): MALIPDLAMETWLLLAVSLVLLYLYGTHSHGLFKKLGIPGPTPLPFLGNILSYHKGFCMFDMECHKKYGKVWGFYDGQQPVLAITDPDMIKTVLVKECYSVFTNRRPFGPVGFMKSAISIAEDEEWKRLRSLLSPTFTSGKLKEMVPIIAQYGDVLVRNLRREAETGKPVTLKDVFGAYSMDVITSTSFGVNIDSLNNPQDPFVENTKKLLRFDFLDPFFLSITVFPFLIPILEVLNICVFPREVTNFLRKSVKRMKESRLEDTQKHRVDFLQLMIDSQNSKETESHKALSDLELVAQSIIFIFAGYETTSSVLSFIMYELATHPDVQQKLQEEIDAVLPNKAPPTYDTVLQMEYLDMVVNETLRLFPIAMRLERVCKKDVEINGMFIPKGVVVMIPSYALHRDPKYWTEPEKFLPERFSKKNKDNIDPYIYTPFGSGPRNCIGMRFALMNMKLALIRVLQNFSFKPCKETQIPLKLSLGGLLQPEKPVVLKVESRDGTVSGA
Outline: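 Pooled human liver microsomes (1.0 mg/mL) in 100 mM potassium phosphate, pH 7.4, preincubated with compound (15 µM) and 1 mM NADPH for 15 min. Then diluted 1:10 into a secondary incubation with 200 µM testosterone (saturating) plus 1 mM NADPH for 20 min. Stopped with acetonitrile containing deuterated internal standard. 6β-OH-testosterone measured by LC/MS/MS; % remaining activity reported. Average of at least two experiments.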

[3] = biological target: T2, Prostaglandin D2 receptor (Homo sapiens, UniProt Q13258); assay: Displacement of [3H]-PGD2 from human DP receptor expressed in HEK293 cells in buffer solution with 0.5% bovine serum albumin by scintillation counting; assay type: cell-based; outline: as §1
T2 sequence (Q13258 whole entry): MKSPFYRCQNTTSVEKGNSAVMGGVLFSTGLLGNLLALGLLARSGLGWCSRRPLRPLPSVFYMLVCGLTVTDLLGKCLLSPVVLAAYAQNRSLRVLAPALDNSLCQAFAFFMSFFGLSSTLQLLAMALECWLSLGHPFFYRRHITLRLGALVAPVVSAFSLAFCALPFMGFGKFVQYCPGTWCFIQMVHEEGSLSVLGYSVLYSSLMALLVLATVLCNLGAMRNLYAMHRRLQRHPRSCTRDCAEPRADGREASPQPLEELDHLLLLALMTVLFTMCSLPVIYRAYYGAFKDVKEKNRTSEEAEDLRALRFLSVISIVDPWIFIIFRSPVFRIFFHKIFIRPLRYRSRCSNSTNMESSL

[4] = biological target: T2, Prostaglandin D2 receptor; assay: Displacement of [3H]-PGD2 from human DP receptor expressed in HEK293 cells in presence of 50% human plasma by scintillation counting; assay type: cell-based; outline: as §1
[5] = biological target: T1, Prostaglandin D2 receptor 2; assay: Displacement of [3H]-PGD2 from human CRTH2 expressed in HEK293 cells in buffer solution with 0.5% bovine serum albumin by scintillation counting; assay type: cell-based; outline: as §1

SMILES | IC50 [1] [nM] | activity at 0.25 h, 15 µM [2] [%] | IC50 [3] [nM] | IC50 [4] [nM] | IC50 [5] [nM]
COc1cc(CC(=O)O)ccc1Oc1ccc2[nH]c(C3CC3)cc2c1NS(=O)(=O)c1ccc(Cl)cc1Cl | 25 | 41 | 74 | 350 | 8
COc1cc(CC(=O)O)ccc1Oc1ccc2[nH]c(CC(C)C)cc2c1NS(=O)(=O)c1ccc(Cl)cc1Cl | 48 | 38 | 62 | 110 | 32
COc1cc(CC(=O)O)ccc1Oc1ccc2[nH]c(C(C)(C)C)cc2c1NS(=O)(=O)c1ccc(Cl)cc1Cl | – | 81 | 8400 | – | 32
CCCc1cc2c(NS(=O)(=O)c3ccc(Cl)cc3Cl)c(Oc3ccc(CC(=O)O)cc3OC)ccc2[nH]1 | 110 | 79 | 45 | 130 | 57
COc1cc(CC(=O)O)ccc1Oc1ccc2c(cc(C)n2C)c1NS(=O)(=O)c1ccc(Cl)cc1Cl | 56 | 28 | 27 | 76 | 22
COc1cc(CC(=O)O)ccc1Oc1ccc2[nH]c(C)c(Cl)c2c1NS(=O)(=O)c1ccc(Cl)cc1Cl | – | 87 | 1100 | – | 220
COc1cc(CC(=O)O)ccc1Oc1ccc2[nH]c(C#N)cc2c1NS(=O)(=O)c1ccc(Cl)cc1Cl | 130 | 73 | 82 | 130 | 27
COc1cc(CC(=O)O)ccc1Oc1ccc2c(c1NS(=O)(=O)c1ccc(Cl)cc1Cl)CC(=O)N2 | 31 | 103 | 17 | 1300 | 3
